Assay results published in ChEMBL document CHEMBL4229392, “An Efficient Buchwald-Hartwig/Reductive Cyclization for the Scaffold Diversification of Halogenated Phenazines: Potent Antibacterial Targeting, Biofilm Eradication, and Prodrug Exploration” (J Med Chem, 2018).
≈ marks a conversion by molar mass, not a printed value.

Assays:
[1] = test system: Staphylococcus epidermidis; test: Antibacterial activity against methicillin-resistant Staphylococcus epidermidis ATCC 35984 after 16 to 18 hrs by broth microdilution method; format: functional
[2] = Half life in human serum by LC-MS analysis; format: ADME, cell-free
How it was run: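 Human serum pre-warmed to 37 °C, spiked with prodrug from 10 mM DMSO stock plus internal standard, vortexed, then held 1 to 60 min. At each time point, acetonitrile with 0.5% formic acid was added to precipitate proteins. Released active HP was quantified as its ratio to internal standard against standard curves.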

HeLa = test: Cytotoxicity against human HeLa cells after 24 hrs by LDH release assy; format: cell-based
How it was run: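 HeLa cells in DMEM with 10% FBS at 37 °C, 5% CO2, dosed at 70-80% confluence with compound diluted in medium at 25, 50 and 100 µM for 24 h. Supernatant mixed with LDH reaction mixture, 30 min at room temperature, stopped, A490 read. Triton X-100 (2% v/v) as maximal-release control, medium only as no-death control, DMSO as vehicle. Three independent experiments.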

Staphylococcus aureus [3] = test: Bactericidal activity against methicillin-resistant Staphylococcus aureus BAA-1707 planktonic cells after 24 hrs by calgary biofilm device method; format: organism-based
How it was run: (§1)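 Biofilms grown 24 h at 37 °C on Calgary device pegs from mid-log culture diluted 1,000-fold in TSB + 0.5% glucose; washed pegs challenged 24 h at 37 °C with 2-fold serial dilutions. Challenge medium subcultured into fresh TSBG overnight; MBC = concentration without visible turbidity; at least three independent experiments.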

[4] = Hemolytic activity in human RBC at 200 uM after 1 hr relative to control; format: ADME, cell-based, Erythrocyte; settings: red blood cells (erythrocytes), read-out: Activity
How it was run: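 Human RBCs drawn fresh into EDTA were washed three times in Tris-buffered saline (0.01 M Tris, 0.155 M NaCl, pH 7.2). 2% hRBC suspension was added to compound from DMSO stock, final 200 µM, for 1 h at 37 °C, then centrifuged and supernatant OD405 read. Scaled between DMSO (0%) and Triton X (100%). Three independent experiments.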

[5] = test system: Staphylococcus epidermidis; test: Induction of biofilm eradication of methicillin-resistant Staphylococcus epidermidis ATCC 35984 after 24 hrs by calgary biofilm device method; format: functional
How it was run: (§2)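 Calgary device: biofilms established 24 h at 37 °C from mid-log culture diluted 1,000-fold in TSBG (0.5% glucose), washed, exposed 24 h to 2-fold serial dilutions, then peg lid moved to fresh TSBG for 24 h recovery. MBEC = lowest concentration giving no turbidity; at least three independent experiments.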

Enterococcus faecium [6] = test: Antibacterial activity against vancomycin-resistant Enterococcus faecium ATCC 700221 after 16 to 18 hrs by broth microdilution method; format: functional
How it was run: (§3)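 CLSI broth microdilution in Lysogeny Broth, eleven two-fold dilutions spanning 0.10–100 µM; ~10^5 cells per well from log-phase culture; DMSO vehicle (top 1% v/v). MIC = lowest concentration preventing growth after 16–18 h at 37 °C, supported by OD600; three independent experiments.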

[7] = test system: Staphylococcus epidermidis; test: Bactericidal activity against methicillin-resistant Staphylococcus epidermidis ATCC 35984 planktonic cells after 24 hrs by calgary biofilm device method; format: organism-based; how it was run: as §1
Staphylococcus aureus [8] = test: Antibacterial activity against methicillin-resistant Staphylococcus aureus BAA-1707 after 16 to 18 hrs by broth microdilution method; format: functional; how it was run: as §3
[9] = test system: Mycobacterium tuberculosis; test: Antibacterial activity against Mycobacterium tuberculosis H37Ra ATCC 25177 after 7 days; format: functional; settings: H37Ra ATCC 25177, 168 h
How it was run: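 M. tuberculosis H37Ra grown two weeks in Middlebrook 7H9, diluted to OD600 0.01; two-fold serial dilutions 0.024–50 µM (streptomycin positive control, 0.16–340 µM); final DMSO 0.5%. Incubated 7 days at 37 °C; MIC = lowest concentration with no growth, OD600 recorded; three independent experiments.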

Enterococcus faecium [10] = test: Bactericidal activity against vancomycin-resistant Enterococcus faecium ATCC 700221 planktonic cells after 24 hrs by calgary biofilm device method; format: organism-based; how it was run: as §1
Enterococcus faecium [11] = test: Induction of biofilm eradication of vancomycin-resistant Enterococcus faecium ATCC 700221 after 24 hrs by calgary biofilm device method; format: functional; how it was run: as §2
Staphylococcus aureus [12] = test: Induction of biofilm eradication of methicillin-resistant Staphylococcus aureus 2 after 24 hrs by calgary biofilm device method; format: functional; how it was run: as §2
Staphylococcus aureus [13] = test: Bactericidal activity against methicillin-resistant Staphylococcus aureus 2 planktonic cells after 24 hrs by calgary biofilm device method; format: organism-based; how it was run: as §1
Staphylococcus aureus [14] = test: Induction of biofilm eradication of methicillin-resistant Staphylococcus aureus BAA-1707 after 24 hrs by calgary biofilm device method; format: functional; how it was run: as §2
Staphylococcus aureus [15] = test: Antibacterial activity against methicillin-resistant Staphylococcus aureus 2 after 16 to 18 hrs by broth microdilution method; format: functional; how it was run: as §3

With `COCCOCCOCCOCCOC(=O)Oc1c(Br)cc(Br)c2nc3cc(Cl)ccc3nc12` the MIC [1] was 0.038 µM (≈ 0.0237 µg/mL), the half-life [2] was < 1 min and the IC50 (HeLa) was > 100 µM. It also gave an MBC (Staphylococcus aureus [3]) of 6.25 µM (≈ 3.89 µg/mL), a hemolysis at 1 h, 200 µM [4] of 1.1% and an MBEC [5] of 18.8 µM. For the same compound, the MIC (Enterococcus faecium [6]) was 0.1 µM (≈ 0.0623 µg/mL) and the MBC [7] was 9.38 µM (≈ 5.84 µg/mL).

With `OC[C@H]1O[C@@H](Oc2c(Br)cc(Br)c3nc4ccccc4nc23)[C@H](O)[C@@H](O)[C@@H]1O` the MIC [1] was > 100 µM, the half-life [2] was > 260 min and the hemolysis at 1 h, 200 µM [4] was ≤ 1%. For the same compound, the MIC (Staphylococcus aureus [8]) was > 100 µM and the MIC (Enterococcus faecium [6]) was > 100 µM.

In the case of `Oc1ccc(Br)c2nc3cc(Cl)ccc3nc12`, the MIC [1] is reported as 18.8 µM (≈ 5.82 µg/mL), the MIC [9] is reported as 6.25 µM (≈ 1.93 µg/mL) and the IC50 (HeLa) is reported as > 100 µM. The MIC (Enterococcus faecium [6]) was 25 µM (≈ 7.74 µg/mL).

For `Cc1ccc2nc3c(O)c(Br)cc(Br)c3nc2c1`, the MIC [1] was 0.3 µM (≈ 0.11 µg/mL), the MIC [9] was 6.25 µM (≈ 2.3 µg/mL) and the IC50 (HeLa) was > 100 µM. The MBC (Enterococcus faecium [10]) was 12.5 µM (≈ 4.6 µg/mL), the hemolysis at 1 h, 200 µM [4] was ≤ 1% and the MBEC (Enterococcus faecium [11]) was 3.13 µM. The MIC (Enterococcus faecium [6]) was 2.35 µM (≈ 0.865 µg/mL).

In the case of `Cc1cc(C)c2nc3c(Br)ccc(O)c3nc2c1`, the MIC [9] is reported as 50 µM (≈ 15.2 µg/mL), the IC50 (HeLa) is reported as > 100 µM and the MIC (Staphylococcus aureus [8]) is reported as 4.69 µM (≈ 1.42 µg/mL). It also gave an MIC (Enterococcus faecium [6]) of 9.38 µM (≈ 2.84 µg/mL).

In the case of `O=C(O)CN(CCN(CC(=O)O)CC(=O)O)CC(=O)O` [EDETIC ACID], the MBEC (Staphylococcus aureus [12]) is reported as >2000 µM, the MBC (Staphylococcus aureus [3]) is reported as > 2000 µM and the MIC (Staphylococcus aureus [8]) is reported as 25 µM (≈ 7.31 µg/mL). The MBC (Staphylococcus aureus [13]) was 2000 µM (≈ 584 µg/mL), the MBEC (Staphylococcus aureus [14]) was >2000 µM and the MBEC [5] was >2000 µM. For the same compound, the MBC [7] was 1000 µM (≈ 292 µg/mL).

With `CS(=O)(=O)N1CCN(C(=O)Oc2c(Br)cc(Br)c3nc4ccccc4nc23)C1=O` the MIC [1] was 1.56 µM (≈ 0.849 µg/mL), the half-life [2] was < 1 min and the IC50 (HeLa) was > 100 µM. The MBC (Enterococcus faecium [10]) was 9.38 µM (≈ 5.1 µg/mL), the MBC (Staphylococcus aureus [3]) was 37.5 µM (≈ 20.4 µg/mL) and the hemolysis at 1 h, 200 µM [4] was ≤ 1%. The MBEC (Enterococcus faecium [11]) was 9.38 µM, the MBEC (Staphylococcus aureus [14]) was 75 µM and the MBEC [5] was 37.5 µM. For the same compound, the MIC (Enterococcus faecium [6]) was 3.13 µM (≈ 1.7 µg/mL) and the MBC [7] was 18.8 µM (≈ 10.2 µg/mL).

For `CCCc1ccc2nc3c(O)c(Br)cc(Br)c3nc2c1`, the MIC [1] was 0.15 µM (≈ 0.0594 µg/mL), the IC50 (HeLa) was > 50 µM and the MBC (Enterococcus faecium [10]) was 25 µM (≈ 9.9 µg/mL). It also gave a hemolysis at 1 h, 200 µM [4] of 2.1%, an MIC (Staphylococcus aureus [8]) of 0.1 µM (≈ 0.0396 µg/mL) and an MBEC (Staphylococcus aureus [14]) of 75 µM. The MIC (Enterococcus faecium [6]) was 3.13 µM (≈ 1.24 µg/mL) and the MBC [7] was 25 µM (≈ 9.9 µg/mL).

With `CCOc1ccc2nc3c(O)c(Br)cc(Br)c3nc2c1` the MIC [1] was 18.8 µM (≈ 7.48 µg/mL), the MIC (Staphylococcus aureus [8]) was > 100 µM and the MIC (Enterococcus faecium [6]) was > 100 µM.

In the case of `CCCCCCCCCC(=O)N[C@@H](Cc1c[nH]c2ccccc12)C(=O)N[C@H](CC(N)=O)C(=O)N[C@@H](CC(=O)O)C(=O)N[C@@H]1C(=O)NCC(=O)N[C@@H](CCCN)C(=O)N[C@@H](CC(=O)O)C(=O)N[C@H](C)C(=O)N[C@@H](CC(=O)O)C(=O)NCC(=O)N[C@H](CO)C(=O)N[C@@H]([C@H](C)CC(=O)O)C(=O)N[C@@H](CC(=O)c2ccccc2N)C(=O)O[C@@H]1C` [DAPTOMYCIN], the MBC (Staphylococcus aureus [3]) is reported as 125 µM (≈ 203 µg/mL) and the MBC (Staphylococcus aureus [13]) is reported as 62.5 µM (≈ 101 µg/mL).

Compound `CO[C@H]1/C=C/O[C@@]2(C)Oc3c(C)c(O)c4c(O)c(c(/C=N/N5CCN(C)CC5)c(O)c4c3C2=O)NC(=O)/C(C)=C\C=C\[C@H](C)[C@H](O)[C@@H](C)[C@@H](O)[C@@H](C)[C@H](OC(C)=O)[C@@H]1C` [RIFAMPIN] has an MIC [1] of 0.1 µM (≈ 0.0823 µg/mL), an MIC (Staphylococcus aureus [15]) of 0.1 µM (≈ 0.0823 µg/mL) and an MBEC (Staphylococcus aureus [12]) of 46.9 µM. The MBC (Staphylococcus aureus [13]) was 2 µM (≈ 1.65 µg/mL), the MBEC [5] was 15.6 µM and the MBC [7] was 3 µM (≈ 2.47 µg/mL).

In the case of `CCCCCCCCCC(=O)N[C@@H](Cc1c[nH]c2ccccc12)C(=O)N[C@@H](CC(N)=O)C(=O)N[C@@H](CC(=O)O)C(=O)N[C@@H]1C(=O)NCC(=O)N[C@@H](CCCN)C(=O)N[C@@H](CC(=O)O)C(=O)N[C@H](C)C(=O)N[C@@H](CC(=O)O)C(=O)NCC(=O)N[C@H](CO)C(=O)N[C@@H]([C@H](C)CC(=O)O)C(=O)N[C@@H](CC(=O)c2ccccc2N)C(=O)O[C@@H]1C` [DAPTOMYCIN], the MBEC (Staphylococcus aureus [12]) is reported as >2000 µM, the MIC (Staphylococcus aureus [8]) is reported as 3.13 µM (≈ 5.07 µg/mL) and the MBEC (Staphylococcus aureus [14]) is reported as >2000 µM.

For `CN[C@@H]1[C@H](O[C@H]2[C@H](O[C@H]3[C@H](O)[C@@H](O)[C@H](N=C(N)N)[C@@H](O)[C@@H]3N=C(N)N)O[C@@H](C)[C@]2(O)C=O)O[C@@H](CO)[C@H](O)[C@H]1O` [STREPTOMYCIN], the MIC [9] was 1.32 µM (≈ 0.768 µg/mL).

For `COCCOCCOCC(=O)Oc1c(Br)cc(Br)c2nc3ccccc3nc12`, the half-life [2] was < 1 min, the IC50 (HeLa) was > 100 µM and the MBC (Enterococcus faecium [10]) was 6.25 µM (≈ 3.21 µg/mL). It also gave an MBC (Staphylococcus aureus [3]) of 18.8 µM (≈ 9.67 µg/mL), a hemolysis at 1 h, 200 µM [4] of 1.2% and an MBEC (Staphylococcus aureus [14]) of 75 µM. The MBEC [5] was 37.5 µM, the MIC (Enterococcus faecium [6]) was 3.13 µM (≈ 1.61 µg/mL) and the MBC [7] was 9.38 µM (≈ 4.82 µg/mL).
